Measurements taken from ChEMBL document CHEMBL5303300, “EUbOPEN Chemogenomics Library - Multiplex” (2023).
“And” between values parts separate entries of the source, which are not always exact repeats. Equal entries are not always repeated.

Tested on: U2OS
Assay: Multiplex assay against U2OS
Assay type: toxicity, cell-based
Conditions: human, number of replicates 2
Procedure, shortened: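 Live cells carried four stains from seeding: Hoechst33342, BioTracker Green Microtubule Cytoskeleton Dye, MitoTracker Red and Annexin V Alexa Fluor 680. They were imaged on a CQ1 microscope at 37°C and 5% CO2 after compound addition. Using CellPathfinder machine-learning gating, cells were split into Hoechst high-intensity objects or normal cells, normal cells into healthy, pyknosed or fragmented nuclei, and pyknosed cells into mitotic or apoptotic; tubulin, mitochondrial-mass and membrane-permeability phenotypes are per cents of healthy-nucleus cells.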

[1] = 12 h, 1 µM, compound concentration 1 uM
[2] = 12 h, 10 µM, compound concentration 10 uM
[3] = 24 h, 1 µM, compound concentration 1 uM
[4] = 24 h, 10 µM, compound concentration 10 uM
[5] = 48 h, 1 µM, compound concentration 1 uM
[6] = 48 h, 10 µM, compound concentration 10 uM

## Cn1cc(-n2cnc3c(NCc4nc5cc(Cl)c(Cl)cc5[nH]4)nc(N4CCOCC4)nc32)cn1
[1]
  Population Apoptotic (%): 41% and 88%
  Population Healthy Nuclei (%): 36% and 71%
  Population Hoechst High Intensity Objects (%): 0%
  Population Membrane Permeable-Phenotype (%): 5% and 7%
  Population Mitochondria Different-Phenotype (%): 0% and 8%
  Population Normal (%): 100%
  Population Pyknosed Nuclei (%): 36% and 24%
  Population Tubulin-Different-Phenotype (%): 58% and 50%
[2]
  Population Apoptotic (%): 62% and 75%
  Population Hoechst High Intensity Objects (%): 0%
  Population Membrane Permeable-Phenotype (%): 33% and 23%
  Population Mitochondria Different-Phenotype (%): 16% and 37%
  Population Mitotic Cells (%): 37% and 24%
  Population Normal (%): 100%
  Population Pyknosed Nuclei (%): 39% and 28%
  Population Tubulin-Different-Phenotype (%): 66% and 73%
[3]
  Population Apoptotic (%): 96% and 80%
  Population Fragmented Nuclei (%): 9% and 21%
  Population Healthy Nuclei (%): 11% and 13%
  Population Hoechst High Intensity Objects (%): 1% and 7%
  Population Membrane Permeable-Phenotype (%): 18% and 0%
  Population Normal (%): 98% and 92%
  Population Pyknosed Nuclei (%): 79% and 65%
  Population Tubulin-Different-Phenotype (%): 50% and 80%
[4]
  Population Apoptotic (%): 94% and 95%
  Population Hoechst High Intensity Objects (%): 1% and 0%
  Population Mitotic Cells (%): 5% and 4%
  Population Normal (%): 98% and 100%
  Population Pyknosed Nuclei (%): 64% and 61%
  Population Tubulin-Different-Phenotype (%): 89% and 33%
[5]
  Population Apoptotic (%): 100% and 86%
  Population Fragmented Nuclei (%): 10% and 16%
  Population Healthy Nuclei (%): 4% and 0%
  Population Hoechst High Intensity Objects (%): 2% and 7%
  Population Mitotic Cells (%): 0% and 13%
  Population Normal (%): 97% and 92%
  Population Pyknosed Nuclei (%): 85% and 83%
[6]
  Population Apoptotic (%): 94% and 92%
  Population Healthy Nuclei (%): 10% and 5%
  Population Hoechst High Intensity Objects (%): 0% and 1%
  Population Membrane Permeable-Phenotype (%): 100% and 57%
  Population Mitochondria Different-Phenotype (%): 100% and 57%
  Population Mitotic Cells (%): 5% and 7%
  Population Normal (%): 100% and 98%
  Population Pyknosed Nuclei (%): 44% and 85%
  Population Tubulin-Different-Phenotype (%): 100% and 85%

## CN(C)CC#Cc1ccc2[nH]c3c(c2c1)-c1nc(N)ncc1CCC3
[1]
  Population Apoptotic (%): 100% and 38%
  Population Fragmented Nuclei (%): 30% and 13%
  Population Healthy Nuclei (%): 61% and 68%
  Population Hoechst High Intensity Objects (%): 3% and 0%
  Population Membrane Permeable-Phenotype (%): 5% and 1%
  Population Mitochondria Different-Phenotype (%): 2% and 1%
  Population Normal (%): 96% and 99%
  Population Pyknosed Nuclei (%): 7% and 17%
  Population Tubulin-Different-Phenotype (%): 61% and 84%
[2]
  Population Apoptotic (%): 50% and 17%
  Population Healthy Nuclei (%): 33% and 56%
  Population Hoechst High Intensity Objects (%): 0%
  Population Membrane Permeable-Phenotype (%): 10% and 5%
  Population Mitochondria Different-Phenotype (%): 0% and 4%
  Population Mitotic Cells (%): 50% and 82%
  Population Normal (%): 100% and 99%
  Population Tubulin-Different-Phenotype (%): 20% and 47%
[3]
  Population Apoptotic (%): 75% and 53%
  Population Fragmented Nuclei (%): 30% and 17%
  Population Healthy Nuclei (%): 57% and 58%
  Population Hoechst High Intensity Objects (%): 1% and 0%
  Population Membrane Permeable-Phenotype (%): 0% and 3%
  Population Mitochondria Different-Phenotype (%): 0% and 1%
  Population Mitotic Cells (%): 25% and 46%
  Population Normal (%): 98% and 99%
  Population Pyknosed Nuclei (%): 12% and 23%
  Population Tubulin-Different-Phenotype (%): 58% and 82%
[4]
  Population Apoptotic (%): 66% and 24%
  Population Healthy Nuclei (%): 31% and 39%
  Population Hoechst High Intensity Objects (%): 0%
  Population Membrane Permeable-Phenotype (%): 27% and 15%
  Population Mitochondria Different-Phenotype (%): 9% and 4%
  Population Mitotic Cells (%): 33% and 75%
  Population Normal (%): 100% and 99%
  Population Tubulin-Different-Phenotype (%): 45% and 49%
[5]
  Population Apoptotic (%): 45% and 69%
  Population Fragmented Nuclei (%): 37% and 13%
  Population Healthy Nuclei (%): 52% and 69%
  Population Hoechst High Intensity Objects (%): 0%
  Population Membrane Permeable-Phenotype (%): 7% and 3%
  Population Mitochondria Different-Phenotype (%): 5% and 0%
  Population Mitotic Cells (%): 54% and 30%
  Population Normal (%): 99% and 100%
  Population Pyknosed Nuclei (%): 11% and 17%
  Population Tubulin-Different-Phenotype (%): 67% and 77%
[6]
  Population Apoptotic (%): 50%
  Population Healthy Nuclei (%): 19% and 48%
  Population Hoechst High Intensity Objects (%): 0%
  Population Membrane Permeable-Phenotype (%): 20% and 28%
  Population Mitochondria Different-Phenotype (%): 0% and 2%
  Population Mitotic Cells (%): 50% and 49%
  Population Normal (%): 100% and 99%
  Population Tubulin-Different-Phenotype (%): 20% and 45%

## CN(C)[C@H]1CC[C@H](Nc2ncc3ncnc(Nc4ccc(F)c(Cl)c4)c3n2)CC1
[1]
  Population Fragmented Nuclei (%): 46% and 17%
  Population Healthy Nuclei (%): 42% and 68%
  Population Hoechst High Intensity Objects (%): 0%
  Population Membrane Permeable-Phenotype (%): 4% and 1%
  Population Mitochondria Different-Phenotype (%): 4% and 1%
  Population Mitotic Cells (%): 100% and 64%
  Population Normal (%): 100% and 99%
  Population Pyknosed Nuclei (%): 10% and 14%
  Population Tubulin-Different-Phenotype (%): 76% and 89%
[2]
  Population Apoptotic (%): 6% and 13%
  Population Fragmented Nuclei (%): 38% and 27%
  Population Healthy Nuclei (%): 36%
  Population Hoechst High Intensity Objects (%): 9% and 11%
  Population Membrane Permeable-Phenotype (%): 7% and 2%
  Population Mitochondria Different-Phenotype (%): 6% and 1%
  Population Mitotic Cells (%): 93% and 86%
  Population Normal (%): 90% and 88%
  Population Pyknosed Nuclei (%): 25% and 35%
  Population Tubulin-Different-Phenotype (%): 50% and 81%
  Total Cell Count: 197 and 472
[3]
  Population Apoptotic (%): 16% and 47%
  Population Healthy Nuclei (%): 43% and 76%
  Population Hoechst High Intensity Objects (%): 0%
  Population Membrane Permeable-Phenotype (%): 0% and 3%
  Population Mitochondria Different-Phenotype (%): 0% and 1%
  Population Mitotic Cells (%): 83% and 52%
  Population Normal (%): 100% and 99%
  Population Pyknosed Nuclei (%): 9% and 11%
  Population Tubulin-Different-Phenotype (%): 75% and 92%
[4]
  Population Apoptotic (%): 17% and 10%
  Population Fragmented Nuclei (%): 40% and 25%
  Population Healthy Nuclei (%): 33% and 40%
  Population Hoechst High Intensity Objects (%): 14% and 9%
  Population Membrane Permeable-Phenotype (%): 8% and 2%
  Population Mitochondria Different-Phenotype (%): 2% and 0%
  Population Mitotic Cells (%): 82% and 89%
  Population Normal (%): 85% and 90%
  Population Pyknosed Nuclei (%): 26% and 33%
  Population Tubulin-Different-Phenotype (%): 61% and 82%
[5]
  Population Apoptotic (%): 75% and 60%
  Population Healthy Nuclei (%): 39% and 76%
  Population Hoechst High Intensity Objects (%): 0%
  Population Membrane Permeable-Phenotype (%): 3% and 1%
  Population Mitochondria Different-Phenotype (%): 0% and 1%
  Population Mitotic Cells (%): 25% and 39%
  Population Normal (%): 100% and 99%
  Population Pyknosed Nuclei (%): 5% and 8%
  Population Tubulin-Different-Phenotype (%): 71% and 89%
[6]
  Population Apoptotic (%): 18% and 14%
  Population Fragmented Nuclei (%): 36% and 26%
  Population Healthy Nuclei (%): 38% and 47%
  Population Hoechst High Intensity Objects (%): 13% and 10%
  Population Membrane Permeable-Phenotype (%): 9% and 1%
  Population Mitochondria Different-Phenotype (%): 4% and 0%
  Population Mitotic Cells (%): 81% and 85%
  Population Normal (%): 86% and 89%
  Population Pyknosed Nuclei (%): 25%
  Population Tubulin-Different-Phenotype (%): 53% and 79%
